Measured values gathered from unrelated publications.
Lines come from different studies, so protocols differ.
Cell line: SN12C
Observed: cell growth or viability

SMILES | test | conditions | quantity | result
CC[C@@]1(O)C(=O)OCc2c1cc1n(c2=O)Cc2cc3ccccc3nc2-1 | SRB | – | GI50 | 20 nM
COc1ccc(C(=O)/C=C/c2cccc(Br)c2)cc1S(N)(=O)=O | SRB | 10 µM | inhibition | 179%
COc1cccc(Oc2ccccc2NC(=O)CNC(=O)c2cccc3ccccc23)c1 | SRB | 48 h | GI50 | 1450 nM
S=C([S][Au-][P+](CCCCCC[P+]([Au-][S]C(=S)n1cccn1)(c1ccccc1)c1ccccc1)(c1ccccc1)c1ccccc1)n1cccn1 | – | – | GI50 | 1950 nM
COc1cc(-c2ccc(-c3ccc(C(=N)N)nc3)s2)cc(OC)c1OC | – | – | GI50 | 2050 nM
Cc1cc(C)n(C(=S)[S][Au][PH](CCCCCC[PH]([Au][S]C(=S)n2nc(C)cc2C)(c2ccccc2)c2ccccc2)(c2ccccc2)c2ccccc2)n1 | – | – | GI50 | 479 nM
COc1ccc(-c2ccc(-c3ccc(C(=N)N)nc3)s2)cc1Cl | – | – | GI50 | 1790 nM
COc1ccc(C(=O)/C=C/c2ccc(Cl)c(Cl)c2)cc1S(N)(=O)=O | SRB | 48 h | GI50 | 1400 nM
